NRP1-CendR mod: NRP-1/CendR interaction modulation | inhibition, % at 25 µM | FAM-RPARPAR peptide binding to NRP-1, fluorescence polarization | O14786 | 360,000 compounds, 0.85% hits;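 active means inhibition or corrected inhibition above about 18%, plus a signal ratio from 0.5 to 1.5, limit read from the data, passing the limit was not always enough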
SENP7 block: blocks the human protease SENP7; Q9BQF6; recombinant SENP7, Z-RLRGG-aminoluciferin luminescence, 40 min; inhibition, % at 5 µM; 330,000 compounds, 1.5% hits;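 active means inhibition above about 50% at the single test dose, limit read from the data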;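 further: plate controls were DMSO with enzyme for no effect and no enzyme buffer wells for full effect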
Target sequence (Q9BQF6 706-1050 limits assumed): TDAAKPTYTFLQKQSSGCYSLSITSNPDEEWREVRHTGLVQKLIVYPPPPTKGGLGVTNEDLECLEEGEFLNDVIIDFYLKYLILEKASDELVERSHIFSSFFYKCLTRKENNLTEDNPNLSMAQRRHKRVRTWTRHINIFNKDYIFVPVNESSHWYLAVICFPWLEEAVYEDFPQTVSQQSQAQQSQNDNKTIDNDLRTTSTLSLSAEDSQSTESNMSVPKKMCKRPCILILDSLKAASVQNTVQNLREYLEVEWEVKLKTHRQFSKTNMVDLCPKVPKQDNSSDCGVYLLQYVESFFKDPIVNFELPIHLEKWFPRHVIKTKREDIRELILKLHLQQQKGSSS
SENP1 inh: SENP1 (human) catalytic domain inhibition; Q9P0U3; recombinant SENP1 catalytic domain, CyPet-SUMO1-YPet FRET cleavage; inhibition, % at 10 µM; 360,000 compounds, 0.21% hits;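 active means inhibition at least 30% at 10 µM, raw YFP signal under a set limit, fluorescence ratio 0.5 to 1.5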;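 further: 0% = enzyme with DMSO and 100% = no enzyme wells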
Target sequence (Q9P0U3 419-644 limits assumed): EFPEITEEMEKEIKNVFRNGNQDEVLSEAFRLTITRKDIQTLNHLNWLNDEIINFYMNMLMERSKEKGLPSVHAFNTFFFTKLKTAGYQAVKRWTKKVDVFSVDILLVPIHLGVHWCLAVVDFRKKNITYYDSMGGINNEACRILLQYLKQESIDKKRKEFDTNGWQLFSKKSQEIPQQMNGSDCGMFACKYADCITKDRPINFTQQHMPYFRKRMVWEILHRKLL
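Test system: hSENP1 catalytic domain, recombinant; Amount: 20 pM final SENP1 enzyme; Medium: Tris pH 8 buffer plus EDTA, NaCl, BME, BSA, NP40, catalase; Schedule: 50 min enzyme reaction, room temperature, light-protected; Technique: FRET fluorescence in CFP and YFP emission channels; Controls: no-enzyme wells low, DMSO-plus-enzyme wells high control.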
SENP6 inh: inhibitors of human SENP6 protease; AID 2599; inhibition, % at 10 µM; 330,000 compounds, 1.8% hits; Recombinant SENP6 catalytic domain, aminoluciferin luminescence;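 active means inhibition above about 50% at the single tested dose, limit read from the data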;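 further: plate controls were DMSO wells with enzyme for no effect and DMSO wells lacking enzyme for full effect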
SENP8 block-1: SENP8 protease inhibition; Q96LD8; 330,000 compounds, 1.2% hits; inhibition, % at 10 µM; purified SENP8, Z-RLRGG-aminoluciferin cleavage, luminescence; in the data active means inhibition above about 50%
SENP8 block-2: SENP8 (human) protease inhibition; inhibition, % at 20 µM; recombinant SENP8, Nedd8 substrate fluorescence; 360,000 compounds, 0.64% hits; Q96LD8; in the data active means inhibition mostly above about 40%, no sharp cut-off; inactive means mostly below about 27%
* marks the source's active call; other numbers are inactive results; . = no result shown. Sampled rows, rich in hits. Any-hit rate of the full collection: about 3.3%.

SMILES | NRP1-CendR mod | SENP7 block | SENP1 inh | SENP6 inh | SENP8 block-1 | SENP8 block-2
CCC(=O)NC(c1cccs1)c1cc([N+](=O)[O-])c2cccnc2c1O (stereo unspecified) | 2 | 10 | 0 | 3 | 7 | 66*
Cc1ccc(SCC(=O)OCC(=O)N(C)C2CCS(=O)(=O)C2)cc1C (stereo unspecified) | 51* | 1 | 3 | -8 | -3 | 16
S=C(Nc1ccccc1)N1CCc2ccccc21 | -2 | 10 | 2 | -11 | -15 | 20
COC(=O)c1c(NC(=O)CN(c2ccccc2)S(C)(=O)=O)sc2c1CCCC2 | 27* | 5 | 0 | 8 | -3 | -12
COc1ccc(N(C(=O)c2cccnc2)S(=O)(=O)c2ccccc2)cc1 | 24* | -6 | 2 | -1 | -4 | 8
CC1=NN(C(N)=S)C(=O)C1N=Nc1ccccc1C(=O)O (stereo unspecified) | 10 | 3 | 1 | 8 | -7 | 10
O=C(NNC(=O)c1cccc(S(=O)(=O)Nc2ccccc2F)c1)c1ccncc1 | -12 | . | 3 | . | . | 18
O=c1c(-n2cncn2)c[nH]n1-c1cccc(Cl)n1 | 18* | 7 | 1 | 7 | -4 | 32
C[C@H]1CN(c2ccc(Br)cc2)C(=O)[C@@H]1CC(=O)Nc1ccccc1 | -9 | . | 0 | . | . | -3
c1ccc(C[C@H]2COc3c4ccccc4nn32)cc1 | 26* | . | 2 | . | . | 19
CCOC(=O)C1=C[C@@H](C(C)(C)C)N(S(=O)(=O)c2ccc([N+](=O)[O-])cc2)[C@H]1c1ccccc1 | 23* | . | 1 | . | . | 27
CC1(C)CC(CCNC(=O)CCl)(c2ccccc2)CCO1 (stereo unspecified) | 26* | 0 | 0 | -3 | -1 | 21
COc1cc(CCNC2=CC(=O)c3ncccc3C2=O)ccc1O | 22 | . | -1 | . | . | 97*
COc1ccc(/C=C/C(=O)N(C)Cc2cccs2)cc1S(=O)(=O)N1CCOCC1 | 35* | 9 | -4 | -19 | 6 | 3
CCOC(=O)C1(Cc2ccccc2)CCN(Cc2cccn2-c2nccs2)CC1 | 33* | 0 | 2 | 7 | 5 | 26
Cc1cc(C)cc(C(=O)Nc2ccc(N3CCCC3)cc2)c1 | -19 | 56* | -20 | 74* | 66* | 12
COc1ccc(OCC(=O)O/N=C(\N)Cc2ccc(Cl)cc2Cl)cc1 | 46* | 3 | 1 | -17 | 5 | 16
Cn1c(CNc2nc3ccccc3n2CCN2CCCCC2)nc2ccccc21 | -2 | 1 | -13 | 5 | 1 | 20
Cc1ccc(/C=N/NC(=O)c2nnn(-c3nonc3N)c2-c2ccccc2)o1 | 0 | -2 | 2 | 11 | -6 | -165
O=C1C(Cl)=C(NCCN2CCOCC2)C(=O)c2ccccc21 | 15 | 12 | 1 | 27 | 11 | 59*
COc1ccc(C)cc1NC(=O)Cc1csc(NC(=O)Nc2ccccc2OC)n1 | -10 | . | 2 | . | . | 3
COCCn1c(Cc2ccccc2)nnc1SCC(=O)NC1CC1 | 25* | -10 | -1 | -12 | -8 | 5
O=C(Nc1c(-c2ccccc2)[nH][nH]c1=O)c1ccc2ccccc2c1 | 11 | . | 1 | . | . | 21
COCCCNC(=O)C[C@H]1C[C@H](C(=O)N2CCCCC2)[C@@]2(CCc3ccccc3)c3[nH]c4cc(CCC(=O)N(C)C)ccc4c3CCN2C1=O | 9 | 1 | -1 | . | . | 7
Cc1cc(C)n2nc(-c3ccc(F)cc3)cc2n1 | 2 | . | -1 | . | . | -410
SMILES | NRP1-CendR mod | SENP7 block | SENP1 inh | SENP6 inh | SENP8 block-1 | SENP8 block-2
COC(=O)CCCC1=CC2=C(c3ccccc3)C(=O)C(C)(OC(=O)C3CCCC3)C(=O)C2=CN1Cc1ccco1 (stereo unspecified) | 30* | -8 | -13 | 1 | 4 | 2
COc1ccc(C(=O)COC(=O)c2cccnc2Cl)c(OC)c1 | -12 | 25 | -7 | 35 | 11 | -5
CCOc1ccccc1NC(=O)Nc1ccc(Cl)cc1 | 8 | 72* | 1 | 83* | 52* | 14
Cc1cc2cc(CNC(=O)Cc3ccc([N+](=O)[O-])cc3)ccc2n1C | 30* | -4 | 6 | 7 | -1 | 10
CCc1ccccc1NC(=O)CNC(=O)CCC(=O)c1cc(C)sc1C | -16 | . | -6 | . | . | 7
CCC(C(=O)NC1CCCC1)n1c(-c2ccnc3ccccc23)nc2ccccc21 (stereo unspecified) | -2 | . | 3 | . | . | -335
CSC12CCCN(CCC(C(C)(C)C)C1)C2=O (stereo unspecified) | -15 | . | 1 | . | . | 16
C[C@H]1CN([C@@H](C)CO)S(=O)(=O)c2ccc(Br)cc2O[C@H]1CN(C)C(=O)Cc1ccccn1 | -2 | . | -6 | . | . | 0
COc1ccc(CCNC(=O)Nc2nc(C(N)C3CCCCC3)cs2)cc1OC (stereo unspecified) | 17* | . | 1 | . | . | 12
Cn1nccc1C(=O)N1CCN(C23CC4CC(CC(C4)C2)C3)CC1 | 31* | 7 | -2 | 8 | -4 | 24
COC(=O)c1c(C(=O)OC)c(-c2ccc(C(C)(C)C)cc2)n2c1CS(=O)C2 (stereo unspecified) | 17 | 3 | -1 | -5 | 7 | 2
CCOC(=O)[C@]12CCCC=C1N(CCC1=CCCCC1)C(=O)[C@H](CC(=O)NCCC(C)C)C2 | 20 | . | 1 | . | . | 15
C=CCn1c(SCC(=O)O)nc2sc(CC)cc2c1=O | 26* | 3 | -1 | -4 | -6 | 2
O=c1c2ccccc2cnn1CCOc1ccccc1 | 15 | 93* | -1 | 92* | 92* | 8
CCCCCN1CC(O)=C(c2nc3ccccc3[nH]2)C1=N | 11 | -4 | -1 | -10 | -11 | 6
Cc1sc2ncn(CC(=O)N3CCN(c4ccccn4)CC3)c(=O)c2c1S(=O)(=O)N1CCCCC1 | 31* | -8 | -4 | -30 | -15 | -2
Cc1c(NC(=O)COC(=O)C2(c3ccc(F)cc3)CCCC2)c(=O)n(-c2ccccc2)n1C | 22* | -10 | 1 | 3 | -11 | 8
O=C1CC(c2ccco2)CC(O)=C1C=Nc1cc(Cl)ccc1O (stereo unspecified) | -23 | 2 | 37* | -24 | -3 | -280
COC(=O)[C@@]12C[C@@H](CC(=O)NCCc3ccccc3OC)C(=O)N(CCc3ccc(OC)c(OC)c3)C1=CCC(C)(C)C2 | -8 | . | 2 | . | . | 17
O=C1C(SCCO)=C(SCCO)C(=O)c2ccccc21 | 19 | 56* | 4 | 89* | 89* | -73
COc1cccc2cc(-c3ccccc3)oc12 | 7 | 8 | 14 | 34 | 11 | -42
COc1ccc(C(=O)/C=C2/C(=O)Nc3ccccc32)cc1OC | 39* | -1 | -7 | -26 | -4 | 11
CCNC(=O)C1(C)CCCN(C(=O)c2nc(C)oc2C)C1 (stereo unspecified) | 24* | . | 4 | . | . | 17
